Calls of active or inactive are those of the source.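 How the source made its calls, unless noted: active means viability at or below 10% of carrier control in both of two separate runs; inconclusive means viability at or below 10% in only one of the two runs; inactive means the rest.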
How the values were obtained:
[1] = reducers of endogenous Her2 protein level, primary screen, SKBR3 breast tumor cells, AlphaScreen, ATP viability (AID 461;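 active means Her2 level under about 52% in both replicate screens, with viability over 70% of control, limit read from the data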;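 on Her2 level: lower value means less Her2 protein in the cells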;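 on viability: percent of carrier control wells set as 100% viability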); conditions: 18-24 h, measured here: SKBR3 viability, ATP luminescence, at 10 µM
[2] = molecular target: Receptor tyrosine-protein kinase erbB-2 (Homo sapiens) (UniProt P04626); experiment: as above; conditions: 18-24 h, at 10 µM, stronger effect = lower value
[3] = SK-BR-3 cell growth inhibitors, pilot screen, 24 h, human (AID 572); conditions: SK-BR-3 viability, CellTiter-Glo luminescence, at 10 µM, stronger effect = lower value;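 further: compound exposure lasted between 18 and 24 h rather than exactly 24 h; 100% = carrier-treated control wells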
[4] = HUVEC growth inhibition – cell-based, human, primary screen (AID 575;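 active means viability at or below 30% in both replicate assays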;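 further: 100% = median of untreated cell wells with 0.1% DMSO on each plate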); conditions: HUVEC proliferation, CellTiter-Glo luminescence, 72 h; at 10 µM; stronger effect = lower value
Summary of the method: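 Material: primary human umbilical vein endothelial cells / Schedule: 72 h exposure, 37 °C, 5% CO2, 30 min RT equilibration / Signal: ATP-based CellTiter-Glo luminescent read / Read-out basis: percent of median DMSO-control luminescence / Control set: 32 DMSO-only cell-control wells (high), 32 MePR drug-control wells (low) per plate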

[5] = growth inhibitors of H69AR lung tumor, primary screen, human, duplicate replicates (AID 580;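 active means viability at or under a set limit in both replicates, limit being median viability minus 3 SD, cut at about 48% in these data, passing the limit was not always enough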;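 further: 100% = mean luminescence of untreated wells and 0% = no signal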); conditions: H69AR lung tumor cells viability, ATP luminescence, 72 h; at 10 µM; stronger effect = lower value
[6] = reversal of MRP1-mediated doxorubicin resistance, pilot screen, H69AR cells, doxorubicin co-treatment (AID 601;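 active means viability loss from added drug above about 55%, and viability with drug at most 40%, in both replicates, limit read from the data, passing the limit was not always enough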); conditions: CellTiter-Glo, 72 h, at 10 µM; for differential viability (reversal): stronger effect = higher value
[7] = 384-well plate pilot, post-Golgi transport modulator project, inhibition of yeast transport mutant growth (AID 636; in the data active means inhibition above about 31%); conditions: absorbance 615 nm, about 18 h, stronger effect = higher value
[8] = growth suppression of yeast trafficking mutant, preliminary HTS, modulators of trafficking downstream of Golgi apparatus project, 1536-format plate, OD 615 nm (AID 637; in the data active means inhibition above about 30%); conditions: yeast transport mutant growth, absorbance 615 nm, 18 h; stronger effect = higher value
[9] = H69AR cells + 2 uM doxorubicin, measured here: viability with 2 uM doxorubicin, stronger effect = lower value
[10] = H69AR cells, compound alone cytotoxicity

Chain of Receptor tyrosine-protein kinase erbB-2 (Homo sapiens) (P04626 whole entry, looked up): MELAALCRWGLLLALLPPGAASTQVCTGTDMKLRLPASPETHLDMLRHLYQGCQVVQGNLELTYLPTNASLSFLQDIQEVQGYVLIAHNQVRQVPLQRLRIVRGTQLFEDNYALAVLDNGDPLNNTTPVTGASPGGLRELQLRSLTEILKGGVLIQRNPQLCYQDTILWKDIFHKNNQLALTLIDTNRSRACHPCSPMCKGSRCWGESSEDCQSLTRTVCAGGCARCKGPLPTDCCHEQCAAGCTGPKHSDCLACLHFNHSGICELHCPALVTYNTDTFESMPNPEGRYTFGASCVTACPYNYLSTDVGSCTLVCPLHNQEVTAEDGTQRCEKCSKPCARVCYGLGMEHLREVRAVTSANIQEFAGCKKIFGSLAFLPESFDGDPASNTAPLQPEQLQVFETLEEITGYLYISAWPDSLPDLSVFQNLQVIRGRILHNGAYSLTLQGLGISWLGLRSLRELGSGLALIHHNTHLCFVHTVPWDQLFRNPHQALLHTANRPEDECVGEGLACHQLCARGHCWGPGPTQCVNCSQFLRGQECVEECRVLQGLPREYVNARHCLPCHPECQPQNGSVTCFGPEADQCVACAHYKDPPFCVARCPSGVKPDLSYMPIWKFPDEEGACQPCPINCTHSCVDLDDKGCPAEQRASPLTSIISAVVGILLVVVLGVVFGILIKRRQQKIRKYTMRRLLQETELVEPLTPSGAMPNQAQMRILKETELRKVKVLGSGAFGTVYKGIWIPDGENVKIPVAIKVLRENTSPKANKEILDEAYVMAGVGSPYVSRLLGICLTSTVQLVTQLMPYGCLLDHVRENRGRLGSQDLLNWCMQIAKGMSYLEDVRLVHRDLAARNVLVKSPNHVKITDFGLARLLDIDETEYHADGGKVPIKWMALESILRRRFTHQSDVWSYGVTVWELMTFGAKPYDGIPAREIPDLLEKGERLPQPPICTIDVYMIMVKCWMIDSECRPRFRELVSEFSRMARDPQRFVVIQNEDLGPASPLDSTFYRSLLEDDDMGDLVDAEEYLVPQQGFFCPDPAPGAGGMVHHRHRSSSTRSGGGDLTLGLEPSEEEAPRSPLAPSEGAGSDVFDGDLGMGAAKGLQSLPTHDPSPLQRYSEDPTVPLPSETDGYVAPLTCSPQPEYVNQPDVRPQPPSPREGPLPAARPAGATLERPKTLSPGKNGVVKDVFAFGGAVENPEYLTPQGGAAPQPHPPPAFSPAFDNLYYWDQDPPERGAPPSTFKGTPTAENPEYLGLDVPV

SMILES	viability [1] [%]	Her2 level [2]	viability [3]	viability [4]	viability [5]	differential viability (reversal) ([6]; H69AR cells + 2 uM doxorubicin)	viability [6, 9] [%]	viability [6, 10] [%]	inhibition [7]	inhibition [8]
CCCCn1c(SCC(=O)Nc2ccc(OC)cc2)nc2ccc(N3CCOCC3)cc2c1=O	94.5	86% (inactive)	94.5% (inactive)	72.4% (inactive)	89.6% (inactive)	0.605% (inactive)	89	89.6	-2.8% (inactive)	0.16% (inactive)
COc1ccc(-c2nc(C#N)c(N3CCOCC3)o2)cc1OC	111	92% (inactive)	111% (inactive)	89.8% (inactive)	84.5% (inactive)	-0.495% (inactive)	85	84.5	-1.3% (inactive)	9% (inactive)
O=C(Cc1cccs1)Nc1ccccc1C(=O)O	109	96.5% (inactive)	109% (inactive)	87.5% (inactive)	103% (inactive)	5.91% (inactive)	97.2	103	-4.67% (inactive)	5.16% (inactive)
CCOC(=O)CNC(=O)CSc1ncnc2c1cnn2Cc1ccccc1	96	82.5% (inactive)	96% (inactive)	54.5% (inactive)	100% (inactive)	10.3% (inactive)	90.1	100	-5.84% (inactive)	-6.56% (inactive)
CCN(C(=O)COC(=O)c1cc(C)n(-c2ccc(F)cc2)c1C)C1CCS(=O)(=O)C1 (stereo not given)	85.5	93.5% (inactive)	85.5% (inactive)	103% (inactive)	103% (inactive)	-0.795% (inactive)	104	103	-3.47% (inactive)	1.61% (inactive)
O=C(CCn1c(=S)[nH]c2ccccc2c1=O)NCC1CCCO1 (stereo not given)	118	100% (inactive)	118% (inactive)	111% (inactive)	98.2% (inactive)	6.03% (inactive)	92.2	98.2	-6.13% (inactive)	0.66% (inactive)
CN(C)S(=O)(=O)c1ccc(C(=O)NCc2cccs2)cc1	82	87% (inactive)	82% (inactive)	101% (inactive)	101% (inactive)	8.48% (inactive)	92.8	101	-4.05% (inactive)	3.81% (inactive)
O=C(Nc1ccc(Cl)cc1C(=O)Nc1ccncc1)c1ccco1	121	48.5% (active)	121% (inactive)	70.1% (inactive)	41.3% (active)	-19.2% (inactive)	60.5	41.3	-1.84% (inactive)	-1.59% (inactive)
CCC(=O)N1CCc2cc(OC)c(OC)cc2C1COc1ccc(C(=O)OC)cc1 (stereo not given)	94.5	83% (inactive)	94.5% (inactive)	87.2% (inactive)	91.5% (inactive)	-2.33% (inactive)	93.9	91.5	-5.33% (inactive)	1.61% (inactive)
O=C(Nc1ccccc1)c1cccc(N2CCCC2=O)c1	93	114% (inactive)	93% (inactive)	104% (inactive)	103% (inactive)	18.2% (inactive)	84.8	103	-1.07% (inactive)	-9.52% (inactive)
C/C(=C(\C#N)C(=O)NCCCN1CCOCC1)N(C)C	96.5	106% (inactive)	96.5% (inactive)	95.2% (inactive)	102% (inactive)	8.58% (inactive)	93.1	102	-1.58% (inactive)	5.57% (inactive)
O=C(NCc1ccco1)C1CC(=O)N(c2ccc(F)cc2)C1 (stereo not given)	96.5	97% (inactive)	96.5% (inactive)	108% (inactive)	108% (inactive)	16% (inactive)	91.5	108	-0.93% (inactive)	-1.61% (inactive)
COc1cc(C(=O)Nc2ccc3c(c2)C(=O)N(CCC(=O)O)C3=O)cc(OC)c1OC	97.5	83% (inactive)	97.5% (inactive)	98% (inactive)	106% (inactive)	5.66% (inactive)	100	106	-3.42% (inactive)	-2.86% (inactive)
Cc1ccccc1NC(=O)c1c(F)c(F)c(F)c(F)c1F	90.5	98% (inactive)	90.5% (inactive)	103% (inactive)	88.9% (inactive)	2.94% (inactive)	86	88.9	-5.13% (inactive)	4.1% (inactive)
COc1ccc(CCNC(=O)C2CCN(Cc3nc(-c4cccc(Cl)c4)oc3C)CC2)cc1OC	83.5	81.5% (inactive)	83.5% (inactive)	47.9% (inactive)	73.4% (inactive)	-27.2% (inactive)	101	73.4	-5.13% (inactive)	-1.45% (inactive)
CC1CCN(S(=O)(=O)c2cn(CC(=O)N3CCN(C)CC3)c(=O)c3ccccc23)CC1	122	97% (inactive)	122% (inactive)	104% (inactive)	97.4% (inactive)	0.39% (inactive)	97	97.4	-1.69% (inactive)	-7.46% (inactive)

SMILES	viability [1] [%]	Her2 level [2]	viability [3]	viability [4]	viability [5]	differential viability (reversal) ([6]; H69AR cells + 2 uM doxorubicin)	viability [6, 9] [%]	viability [6, 10] [%]	inhibition [7]	inhibition [8]
COC(=O)C1CCN(C(=O)NC(C)(C)C)CC1	110	83% (inactive)	110% (inactive)	104% (inactive)	105% (inactive)	17.2% (inactive)	87.3	105	-5.27% (inactive)	8.73% (inactive)
Cc1nc2ccccn2c1C(=O)NCCCN1CCOCC1	91.5	94.5% (inactive)	91.5% (inactive)	109% (inactive)	102% (inactive)	5.8% (inactive)	96.4	102	-0.27% (inactive)	4.59% (inactive)
Cc1cccc(C2CC(c3ccc(Br)cc3)Nc3nc(N)nn32)c1 (stereo not given)	92.5	94% (inactive)	92.5% (inactive)	72.6% (inactive)	87.6% (inactive)	-14.7% (inactive)	102	87.6	-4.4% (inactive)	2.33% (inactive)
Cc1nn(S(=O)(=O)N2CCCCC2)c(C)c1Br	95	130% (inactive)	95% (inactive)	96.2% (inactive)	102% (inactive)	5.13% (inactive)	97.1	102	-1.41% (inactive)	-6.17% (inactive)
O=C(COc1ccc(S(=O)(=O)NC2CCCCC2)cc1Cl)NCC1CCCO1 (stereo not given)	88.5	98% (inactive)	88.5% (inactive)	98.6% (inactive)	89.4% (inactive)	0.36% (inactive)	89	89.4	-5.07% (inactive)	-7.78% (inactive)
C=CCn1c(N)c(C(=O)NCCC2=CCCCC2)sc1=S	85.5	92.5% (inactive)	85.5% (inactive)	44.6% (inactive)	83.2% (inactive)	7.14% (inactive)	76	83.2	-6.49% (inactive)	-0.95% (inactive)
COCCN1C(=O)C(=O)/C(=C(/O)c2cccc(OC)c2)C1c1ccncc1 (stereo not given)	99	104% (inactive)	99% (inactive)	101% (inactive)	93% (inactive)	-3.51% (inactive)	96.5	93	-0.26% (inactive)	3.64% (inactive)
COc1ccc(N2CCN(c3ccc(N)cc3C#N)CC2)cc1	103	88.5% (inactive)	103% (inactive)	78.2% (inactive)	95% (inactive)	2.29% (inactive)	92.7	95	-3.38% (inactive)	0.32% (inactive)
CCOC(=O)N1CCN(C(=O)c2n[nH]c(=O)c3ccccc23)CC1	85	101% (inactive)	85% (inactive)	95.1% (inactive)	91.6% (inactive)	1.86% (inactive)	89.8	91.6	-1.6% (inactive)	19% (inactive)
O=C(c1cc(S(=O)(=O)N2CCOCC2)ccc1F)N1CCCc2ccccc21	99	87% (inactive)	99% (inactive)	102% (inactive)	90.9% (inactive)	-3.44% (inactive)	94.3	90.9	0.64% (inactive)	-2.83% (inactive)
COc1ccccc1C(=O)N1CCN(C(=O)c2ccncc2)CC1	122	106% (inactive)	122% (inactive)	88.6% (inactive)	103% (inactive)	13.7% (inactive)	89.2	103	-3.73% (inactive)	4.35% (inactive)
Cn1c(=O)oc2cc(S(=O)(=O)N3CCC(C(=O)Nc4ccc(OC(F)(F)F)cc4)CC3)ccc21	137	98.5% (inactive)	137% (inactive)	91.4% (inactive)	33% (active)	-4.57% (inactive)	37.5	33	-5.92% (inactive)	0.18% (inactive)
COCCCN(C(C)=O)c1nc(-c2ccccc2)cs1	91	85.5% (inactive)	91% (inactive)	65.5% (inactive)	94% (inactive)	9.96% (inactive)	84.1	94	-7.81% (inactive)	-3.17% (inactive)
CCC(=O)c1ccc(OCC(O)CN2CCN(S(=O)(=O)N3CCCCC3)CC2)cc1 (stereo not given)	91	82% (inactive)	91% (inactive)	105% (inactive)	110% (inactive)	18.1% (inactive)	92.2	110	-3.33% (inactive)	3.44% (inactive)
Cc1ccc(Cn2c(SCC(C)C)nc3c2c(=O)n(C)c(=O)n3C)cc1	84.5	75.5% (inactive)	84.5% (inactive)	62.2% (inactive)	77.5% (inactive)	-12.6% (inactive)	90.1	77.5	-1.84% (inactive)	9.34% (inactive)

From PubChem BioAssay
